In ChEMBL document CHEMBL1134408, “Antitumor agents. 207. Design, synthesis, and biological testing of 4beta-anilino-2-fluoro-4'-demethylpodophyllotoxin analogues as cytotoxic and antiviral agents” (2001):
Values after ≈ are worked out from the molar mass of the structure shown.

Columns and labels:
[1] = system: A549; assay: % inhibition against A549 cells (lung cancer) at 0.04 ug/mL; format: functional; conditions: Homo sapiens
[2] = system: A549; assay: % inhibition against A549 cells (lung cancer) at 0.4 ug/mL; format: functional; conditions: Homo sapiens
[3] = system: A549; assay: % inhibition against A549 cells (lung cancer) at 4 ug/mL; format: functional; conditions: Homo sapiens
[4] = system: CAKI-1; assay: % inhibition against CAKI-1 cells(renal carcinoma) at 0.04 ug/mL.; format: functional; conditions: Homo sapiens
[5] = system: CAKI-1; assay: % inhibition against CAKI-1 cells(renal carcinoma) at 0.4 ug/mL.; format: functional; conditions: Homo sapiens
[6] = system: CAKI-1; assay: % inhibition against CAKI-1 cells(renal carcinoma) at 4 ug/mL.; format: functional; conditions: Homo sapiens
[7] = system: Human betaherpesvirus 5; assay: Inhibitory activity against human cytomegalovirus (HCMV); format: functional; conditions: for IC50: read-out: ID50 (the source's name)
In short: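 Confluent HEL fibroblasts infected with Towne strain CMV at 1–2 PFU/cell, with or without a drug dilution series. Antiviral effect read either as extracellular virus yield (day-6 supernatant titred by plaque assay on HEL, counted at 2 weeks) or as viral DNA by 32P-CMV-probe dot hybridization with scintillation counting of dots.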

[8] = system: HEL; assay: Inhibitory activity against HEL cells; format: functional; conditions: Homo sapiens, read-out: ED50 (the source's name)
In short: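 Human embryonic lung fibroblasts in MEM/10% FBS, 6% CO2, seeded at 50 000 cells/mL with a drug dilution series. Exposure 15 days; viability and cell counts by trypan blue. ED50 (50% growth reduction versus untreated cells) interpolated from dose–response data.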

[9] = % inhibition against KB cells (nasopharyngeal carcinoma) at 0.04 ug/mL; format: functional; conditions: Homo sapiens
[10] = % inhibition against KB cells (nasopharyngeal carcinoma) at 0.4 ug/mL; format: functional; conditions: Homo sapiens
[11] = % inhibition against KB cells (nasopharyngeal carcinoma) at 4 ug/mL; format: functional; conditions: Homo sapiens
[12] = system: MCF7; assay: % inhibition against MCF-7 cells (breast cancer) at 0.04 ug/mL; format: functional; conditions: Homo sapiens
[13] = system: MCF7; assay: % inhibition against MCF-7 cells (breast cancer) at 0.4 ug/mL; format: functional; conditions: Homo sapiens
[14] = system: MCF7; assay: % inhibition against MCF-7 cells (breast cancer) at 4 ug/mL; format: functional; conditions: Homo sapiens
[15] = Selectivity index (ED50/ID50) value of the compound; format: functional
In short: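 Ratio of ED50 for growing HEL cells (15-day trypan blue count) to ID50 against Towne strain CMV in HEL fibroblasts.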

[16] = system: A549; assay: GI values against A549 cells (lung cancer); format: functional; conditions: Homo sapiens
[17] = system: CAKI-1; assay: GI values against CAKI-1 cells(renal carcinoma); format: functional; conditions: Homo sapiens
[18] = GI values against KB cells (nasopharyngeal carcinoma); format: functional; conditions: Homo sapiens
[19] = system: Human alphaherpesvirus 1; assay: Minimum inhibitory concentration against herpesvirus simplex 1; format: functional
In short: (§1)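 Plaque elimination in pre-formed confluent Vero monolayers, HSV-1 strain KOS or HSV-2 strain 186, ~100 PFU inoculum for 30 min. Overlay medium had 0.5% calf serum, 1% carboxymethylcellulose and drug dilutions. Crystal violet fix/stain at 2 days; macroscopic plaques scored. ED100 = dilution fully eliminating plaques without monolayer toxicity. MIC = lowest dilution reducing plaque size/number. Repeated at least twice.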

[20] = system: Human alphaherpesvirus 2; assay: Minimum inhibitory concentration against herpesvirus simplex 2; format: functional; in short: as §1
[21] = system: Human alphaherpesvirus 1; assay: Effective dose required to inhibit 100% against herpesvirus simplex 1; format: functional; in short: as §1
[22] = system: Human alphaherpesvirus 2; assay: Effective dose required to inhibit 100% against herpesvirus simplex 2; format: functional; in short: as §1
[23] = system: Vero; assay: Effective dose required to inhibit 25% of cell growth (Herpesvirus activity); format: functional, Chlorocebus sabaeus
In short: (§2)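 Cells seeded at 50 000 cells/mL with a drug dilution series, exposed 2 days; cell number by sulforhodamine B staining. ED25 interpolated from dose–response as the concentration cutting absorbency by 25%. MIC = lowest dilution giving detectable growth inhibition. Triplicate wells; absorbency within 5%, ED25 within 30% across independent tests.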

[24] = system: Vero; assay: Minimum inhibitory concentration for cell growth inhibition (Herpesvirus activity); format: functional; conditions: Chlorocebus sabaeus; in short: as §2

Compound: COc1cc([C@@H]2c3cc4c(cc3[C@@H](Nc3ccc(F)cc3)[C@H]3COC(=O)[C@]23F)OCO4)cc(OC)c1O
- inhibition at 0.04 µg/mL [1]: 16.1%
- inhibition at 0.4 µg/mL [2]: 26.2%
- inhibition at 4 µg/mL [3]: 61.4%
- inhibition at 0.04 µg/mL [4]: 10.3%
- inhibition at 0.4 µg/mL [5]: 15.3%
- inhibition at 4 µg/mL [6]: 44.3%
- ID90 [7]: 4470 nM
- IC50 [7]: 970 nM
- EC50 [8]: 6100 nM
- inhibition at 0.04 µg/mL [9]: 7.5%
- inhibition at 0.4 µg/mL [10]: 10.1%
- inhibition at 4 µg/mL [11]: 70.9%
- inhibition at 0.04 µg/mL [12]: 13.2%
- inhibition at 0.4 µg/mL [13]: 20%
- inhibition at 4 µg/mL [14]: 61.2%
- SI [15]: 6.2
- GI50 [16]: 2000 nM
- GI50 [17]: > 10000 nM
- GI50 [18]: 2000 nM

Compound: COc1cc([C@@H]2c3cc4c(cc3[C@@H](Nc3ccc5c(c3)OCCC5=O)[C@H]3COC(=O)[C@H]23)OCO4)cc(OC)c1O
- GI50 [16]: 100 nM
- GI50 [17]: 126 nM
- GI50 [18]: 631 nM

Compound: COc1cc([C@@H]2c3cc4c(cc3[C@@H](Nc3ccc(C#N)cc3)[C@H]3COC(=O)[C@]23F)OCO4)cc(OC)c1O
- inhibition at 0.04 µg/mL [1]: 11.1%
- inhibition at 0.4 µg/mL [2]: 11.9%
- inhibition at 4 µg/mL [3]: 52.5%
- inhibition at 0.04 µg/mL [4]: 7.9%
- inhibition at 0.4 µg/mL [5]: 9.5%
- inhibition at 4 µg/mL [6]: 28.4%
- ID90 [7]: 4290 nM
- IC50 [7]: 760 nM
- EC50 [8]: 8430 nM
- inhibition at 0.04 µg/mL [9]: 5%
- inhibition at 0.4 µg/mL [10]: 4.2%
- inhibition at 4 µg/mL [11]: 30.5%
- inhibition at 0.04 µg/mL [12]: 7.7%
- inhibition at 0.4 µg/mL [13]: 8.2%
- inhibition at 4 µg/mL [14]: 45.8%
- SI [15]: 11.1

Compound: COc1cc([C@@H]2c3cc4c(cc3[C@H](O)[C@H]3COC(=O)[C@]23F)OCO4)cc(OC)c1OC
- inhibition at 0.04 µg/mL [1]: 59.4%
- inhibition at 0.4 µg/mL [2]: 69.6%
- inhibition at 4 µg/mL [3]: 73.1%
- inhibition at 0.04 µg/mL [4]: 18.1%
- inhibition at 0.4 µg/mL [5]: 39.7%
- inhibition at 4 µg/mL [6]: 40.5%
- ID90 [7]: >5000 nM
- IC50 [7]: > 5000 nM
- MIC [19]: 1 µM (≈ 0.432 µg/mL)
- MIC [20]: 0.1 µM (≈ 0.0432 µg/mL)
- ED100 [21]: 10 µM
- ED100 [22]: 1000 nM
- inhibition at 0.04 µg/mL [9]: 53.3%
- inhibition at 0.4 µg/mL [10]: 72%
- inhibition at 4 µg/mL [11]: 87.4%
- inhibition at 0.04 µg/mL [12]: 34.2%
- inhibition at 0.4 µg/mL [13]: 48%
- inhibition at 4 µg/mL [14]: 51%
- ED25 [23]: 1000 nM
- MIC [24]: 0.8 µM (≈ 0.346 µg/mL)
- GI50 [16]: 3980 nM
- GI50 [17]: > 10000 nM
- GI50 [18]: 31.6 nM

Compound: COc1cc([C@@H]2c3cc4c(cc3[C@@H](Nc3ccc(N)cc3)[C@H]3COC(=O)[C@H]23)OCO4)cc(OC)c1O
- IC50 [7]: 1250 nM
- GI50 [16]: 316 nM
- GI50 [17]: 316 nM
- GI50 [18]: 794 nM

Compound: COc1cc([C@@H]2c3cc4c(cc3[C@@H](Nc3ccc([N+](=O)[O-])cc3)[C@H]3COC(=O)[C@H]23)OCO4)cc(OC)c1O
- IC50 [7]: 350 nM
- GI50 [16]: 158 nM
- GI50 [17]: 158 nM
- GI50 [18]: 501 nM

Compound: COc1cc([C@@H]2c3cc4c(cc3[C@H](O[Si](C)(C)C(C)(C)C)[C@H]3COC(=O)[C@]23F)OCO4)cc(OC)c1OC
- ED25 [23]: 25000 nM
- MIC [24]: 6 µM (≈ 3.28 µg/mL)

Compound: COc1cc([C@@H]2c3cc4c(cc3[C@@H](Nc3ccc([N+](=O)[O-])cc3)[C@H]3COC(=O)[C@]23F)OCO4)cc(OC)c1O
- inhibition at 0.04 µg/mL [1]: 0%
- inhibition at 0.4 µg/mL [2]: 6.5%
- inhibition at 4 µg/mL [3]: 51.8%
- inhibition at 0.04 µg/mL [4]: 0.8%
- inhibition at 0.4 µg/mL [5]: 2.6%
- inhibition at 4 µg/mL [6]: 21.9%
- ID90 [7]: 4600 nM
- IC50 [7]: 1450 nM
- EC50 [8]: 6090 nM
- inhibition at 0.04 µg/mL [9]: 0%
- inhibition at 0.4 µg/mL [10]: 3.8%
- inhibition at 4 µg/mL [11]: 41.6%
- inhibition at 0.04 µg/mL [12]: 0.9%
- inhibition at 0.4 µg/mL [13]: 7.3%
- inhibition at 4 µg/mL [14]: 42.1%
- SI [15]: 4.2
- GI50 [16]: 3980 nM
- GI50 [17]: > 10000 nM
- GI50 [18]: > 10000 nM

Compound: COc1cc([C@@H]2c3cc4c(cc3[C@H](O[Si](C)(C)C(C)(C)C)[C@H]3COC(=O)[C@H]23)OCO4)cc(OC)c1OC
- MIC [19]: 1 µM (≈ 0.529 µg/mL)
- MIC [20]: 0.1 µM (≈ 0.0529 µg/mL)
- ED100 [21]: 10 µM
- ED100 [22]: 1000 nM
- ED25 [23]: 6000 nM
- MIC [24]: 3 µM (≈ 1.59 µg/mL)

Compound: COc1cc([C@@H]2c3cc4c(cc3[C@@H](Nc3ccc(C#N)cc3)[C@H]3COC(=O)[C@H]23)OCO4)cc(OC)c1O
- IC50 [7]: 620 nM

Compound: COc1cc([C@@H]2c3cc4c(cc3[C@@H](O)[C@H]3COC(=O)[C@]23F)OCO4)cc(OC)c1O
- inhibition at 0.04 µg/mL [1]: 0%
- inhibition at 0.4 µg/mL [2]: 34.3%
- inhibition at 4 µg/mL [3]: 78.1%
- inhibition at 0.04 µg/mL [4]: 0%
- inhibition at 0.4 µg/mL [5]: 10.6%
- inhibition at 4 µg/mL [6]: 39%
- ID90 [7]: >5000 nM
- IC50 [7]: > 5000 nM
- EC50 [8]: 8200 nM
- inhibition at 0.04 µg/mL [9]: 0%
- inhibition at 0.4 µg/mL [10]: 25.6%
- inhibition at 4 µg/mL [11]: 64%
- inhibition at 0.04 µg/mL [12]: 0%
- inhibition at 0.4 µg/mL [13]: 21.8%
- inhibition at 4 µg/mL [14]: 53.8%
- SI [15]: < 1.6

Compound: COc1cc([C@@H]2c3cc4c(cc3[C@H](O)[C@H]3COC(=O)[C@H]23)OCO4)cc(OC)c1OC [PODOFILOX]
- IC50 [7]: < 100 nM
- MIC [19]: 0.01 µM (≈ 0.00414 µg/mL)
- MIC [20]: 0.01 µM (≈ 0.00414 µg/mL)
- ED100 [21]: 0.05 µM
- ED100 [22]: 100 nM
- ED25 [23]: 20 nM
- MIC [24]: 0.008 µM (≈ 0.00332 µg/mL)
- GI50 [16]: 7.94 nM
- GI50 [17]: 100 nM

Compound: COc1cc([C@@H]2c3cc4c(cc3[C@@H](Nc3ccc(F)cc3)[C@H]3COC(=O)[C@H]23)OCO4)cc(OC)c1O
- IC50 [7]: 650 nM
- GI50 [16]: 251 nM
- GI50 [17]: 316 nM
- GI50 [18]: 251 nM

Compound: COc1cc([C@@H]2c3cc4c(cc3[C@@H](Nc3ccc(N)cc3)[C@H]3COC(=O)[C@]23F)OCO4)cc(OC)c1O
- inhibition at 0.04 µg/mL [1]: 0%
- inhibition at 0.4 µg/mL [2]: 7.7%
- inhibition at 4 µg/mL [3]: 51%
- inhibition at 0.04 µg/mL [4]: 0%
- inhibition at 0.4 µg/mL [5]: 2.5%
- inhibition at 4 µg/mL [6]: 38%
- ID90 [7]: 5020 nM
- IC50 [7]: 2540 nM
- EC50 [8]: 7500 nM
- inhibition at 0.04 µg/mL [9]: 0%
- inhibition at 0.4 µg/mL [10]: 7.5%
- inhibition at 4 µg/mL [11]: 61.5%
- inhibition at 0.04 µg/mL [12]: 0%
- inhibition at 0.4 µg/mL [13]: 5.8%
- inhibition at 4 µg/mL [14]: 48.1%
- SI [15]: 3
- GI50 [16]: 3980 nM
- GI50 [17]: > 10000 nM
- GI50 [18]: 3980 nM
